Activity calls are given as the source filed them.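 Rule for the calls, unless noted: active = viability at or under a set limit in both replicates, limit being median viability minus 3 SD (cut at about 48% in these data, passing the limit was not always enough); inconclusive = at or under the limit in just one replicate; inactive = at or above the limit in both replicates.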
Legend:
[1] = reducers of endogenous Her2 protein level, primary screen, SKBR3 breast tumor cells, AlphaScreen, ATP viability (AID 461;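 active = Her2 level under about 52% in both replicate screens, with viability over 70% of control, limit read from the data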;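 for Her2 level: lower value means less Her2 protein in the cells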;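 for viability: percent of carrier control wells set as 100% viability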); conditions: 18-24 h, measured here: SKBR3 viability, ATP luminescence, at 10 µM
[2] = biological target: Receptor tyrosine-protein kinase erbB-2 (Homo sapiens) (UniProt P04626); assay: as above; conditions: 18-24 h, at 10 µM, stronger effect = lower value
[3] = SK-BR-3 cell growth inhibitors, pilot screen, 24 h, human (AID 572;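 active = viability at or below 10% of carrier control in both of two separate runs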;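 note: compound exposure lasted between 18 and 24 h rather than exactly 24 h; 100% = carrier-treated control wells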); conditions: SK-BR-3 viability, CellTiter-Glo luminescence, at 10 µM, stronger effect = lower value
[4] = HUVEC growth inhibition – cell-based, human, primary screen (AID 575;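 active = viability at or below 30% in both replicate assays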;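 note: 100% = median of untreated cell wells with 0.1% DMSO on each plate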); conditions: HUVEC proliferation, CellTiter-Glo luminescence, 72 h; at 10 µM; stronger effect = lower value
Procedure, shortened: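 material = primary HUVEC, no more than 12 passages | input = 1250 cells per well | controls = vehicle and MePR control wells | measured by = CTG luminescence | times = 72 h compound incubation | format = collagen-coated 384-well format | read-out = % viability vs DMSO wells | doses = single 10 µM dose, 0.1% DMSO, from 5x medium stock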

[5] = growth inhibitors of H69AR lung tumor, primary screen, human, duplicate replicates (AID 580); conditions: H69AR lung tumor cells viability, ATP luminescence, 72 h; at 10 µM; stronger effect = lower value;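 note: 100% = mean luminescence of untreated wells and 0% = no signal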
[6] = reversal of MRP1-mediated doxorubicin resistance, pilot screen, H69AR cells, doxorubicin co-treatment (AID 601;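 active = viability loss from added drug above about 55%, and viability with drug at most 40%, in both replicates, limit read from the data, passing the limit was not always enough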); conditions: CellTiter-Glo, 72 h, at 10 µM; for differential viability (reversal): stronger effect = higher value
[7] = 384-well plate pilot, post-Golgi transport modulator project, inhibition of yeast transport mutant growth (AID 636; in the data active = inhibition above about 31%); conditions: absorbance 615 nm, about 18 h, stronger effect = higher value
[8] = growth suppression of yeast trafficking mutant, preliminary HTS, modulators of trafficking downstream of Golgi apparatus project, 1536-format plate, OD 615 nm (AID 637; in the data active = inhibition above about 30%); conditions: yeast transport mutant growth, absorbance 615 nm, 18 h; stronger effect = higher value
[9] = H69AR cells + 2 uM doxorubicin, measured here: viability with 2 uM doxorubicin, stronger effect = lower value
[10] = H69AR cells, compound alone cytotoxicity

Receptor tyrosine-protein kinase erbB-2 (Homo sapiens), sequence (P04626 whole entry, looked up): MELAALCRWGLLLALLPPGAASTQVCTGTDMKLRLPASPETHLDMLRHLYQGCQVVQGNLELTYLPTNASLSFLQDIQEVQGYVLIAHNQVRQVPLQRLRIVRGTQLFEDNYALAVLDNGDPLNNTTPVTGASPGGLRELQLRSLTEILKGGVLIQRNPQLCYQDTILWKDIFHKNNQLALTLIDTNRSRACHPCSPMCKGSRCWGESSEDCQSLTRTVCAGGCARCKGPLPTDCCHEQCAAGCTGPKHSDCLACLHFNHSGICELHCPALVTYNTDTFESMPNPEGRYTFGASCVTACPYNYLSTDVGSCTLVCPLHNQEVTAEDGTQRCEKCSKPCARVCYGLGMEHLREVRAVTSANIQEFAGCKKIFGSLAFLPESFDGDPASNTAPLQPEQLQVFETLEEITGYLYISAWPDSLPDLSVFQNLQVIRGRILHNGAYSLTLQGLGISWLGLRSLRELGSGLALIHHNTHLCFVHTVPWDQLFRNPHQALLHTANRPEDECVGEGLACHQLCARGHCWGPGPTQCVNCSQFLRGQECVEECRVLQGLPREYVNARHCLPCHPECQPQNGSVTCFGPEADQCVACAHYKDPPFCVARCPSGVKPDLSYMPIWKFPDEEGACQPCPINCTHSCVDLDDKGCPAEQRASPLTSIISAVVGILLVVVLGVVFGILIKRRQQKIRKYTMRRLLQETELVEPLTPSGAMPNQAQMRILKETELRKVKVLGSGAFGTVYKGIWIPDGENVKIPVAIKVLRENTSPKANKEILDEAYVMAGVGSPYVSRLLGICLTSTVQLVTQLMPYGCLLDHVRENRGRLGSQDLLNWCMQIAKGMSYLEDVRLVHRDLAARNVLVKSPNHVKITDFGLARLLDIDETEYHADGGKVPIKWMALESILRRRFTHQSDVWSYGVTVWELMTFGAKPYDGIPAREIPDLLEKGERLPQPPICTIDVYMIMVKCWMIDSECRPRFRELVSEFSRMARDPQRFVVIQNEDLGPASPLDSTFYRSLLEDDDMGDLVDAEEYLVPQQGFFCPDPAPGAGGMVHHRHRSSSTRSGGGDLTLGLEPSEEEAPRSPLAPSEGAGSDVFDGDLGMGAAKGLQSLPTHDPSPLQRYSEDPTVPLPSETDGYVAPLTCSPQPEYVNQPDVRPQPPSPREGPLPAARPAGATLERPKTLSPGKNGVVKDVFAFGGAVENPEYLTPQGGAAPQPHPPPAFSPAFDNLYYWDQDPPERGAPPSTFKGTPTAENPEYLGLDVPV

Row | SMILES | viability [1] | Her2 level [2] | viability [3] | viability [4] | viability [5] | differential viability (reversal) ([6]; H69AR cells + 2 uM doxorubicin) | viability [6, 9] | viability [6, 10] | inhibition [7] | inhibition [8]
1 | O=C1CC(c2cccc(Cl)c2)Cc2nc(N3CCN(c4ccccc4)CC3)ncc21 (stereo not given) | 88% | 118% (inactive) | 88% (inactive) | 95.7% (inactive) | 91.3% (inactive) | -0.02% (inactive) | 91.3% | 91.3% | 1.3% (inactive) | 2.67% (inactive)
2 | O=C1c2ccccc2C(=O)N1C/C=C/c1ccccc1 | 81% | 75% (inactive) | 81% (inactive) | 78.2% (inactive) | 96.7% (inactive) | 7.29% (inactive) | 89.5% | 96.7% | -3.47% (inactive) | -1.29% (inactive)
3 | Cc1nn(-c2ccccc2)c(C)c1/C=N/O | 106% | 104% (inactive) | 106% (inactive) | 100% (inactive) | 96.5% (inactive) | 11.4% (inactive) | 85.1% | 96.5% | -4.73% (inactive) | 3.93% (inactive)
4 | COc1ccc(-c2cc(C(F)(F)F)nc(SCC(=O)NCc3ccco3)n2)cc1OC | 96.5% | 84% (inactive) | 96.5% (inactive) | 68.1% (inactive) | 55.2% (inactive) | -25.6% (inactive) | 80.9% | 55.2% | -0.66% (inactive) | -0.32% (inactive)
5 | CC(=O)c1ccc(OC(=O)c2cccs2)cc1 | 86% | 94.5% (inactive) | 86% (inactive) | 94.1% (inactive) | 105% (inactive) | -5.42% (inactive) | 110% | 105% | -3.11% (inactive) | 3.61% (inactive)
6 | Cc1cc(C)n(-c2cc(N3CCOCC3)nc(-c3ccccc3)n2)n1 | 85% | 104% (inactive) | 85% (inactive) | 75.7% (inactive) | 73.6% (inactive) | -7.4% (inactive) | 81% | 73.6% | -5.79% (inactive) | 4.17% (inactive)
7 | CC(C)c1ccc(S(=O)(=O)N2CCN(C(=O)c3cccc(F)c3)CC2)cc1 | 106% | 104% (inactive) | 106% (inactive) | 92% (inactive) | 88.3% (inactive) | -8.65% (inactive) | 96.9% | 88.3% | -5.73% (inactive) | 3.28% (inactive)
8 | Cc1cc2c(=O)n(Cc3ccco3)c(SCC(=O)NCc3ccco3)nc2s1 | 100% | 88% (inactive) | 100% (inactive) | 93.7% (inactive) | 81.2% (inactive) | 4.87% (inactive) | 76.4% | 81.2% | -4% (inactive) | 1.9% (inactive)
9 | Cc1nnc(SCc2cnc(-c3ccccc3)o2)[nH]c1=O | 94% | 86% (inactive) | 94% (inactive) | 86.7% (inactive) | 98% (inactive) | 12.2% (inactive) | 85.8% | 98% | 2.76% (inactive) | -0.66% (inactive)
10 | CC(C)CC(=O)Nc1ccccc1-c1nnn(CC(=O)N2CCOCC2)n1 | 102% | 92% (inactive) | 102% (inactive) | 87.8% (inactive) | 86.8% (inactive) | -1.72% (inactive) | 88.5% | 86.8% | -5.87% (inactive) | -1.77% (inactive)
11 | O=C1NC(Nc2ccccn2)(C(F)(F)F)C(=O)N1c1ccc(F)cc1 (stereo not given) | 102% | 89% (inactive) | 102% (inactive) | 107% (inactive) | 103% (inactive) | -0.015% (inactive) | 103% | 103% | -5.47% (inactive) | 1.64% (inactive)
12 | COc1cccc(NC(=O)Nc2cccs2)c1 | 93% | 79% (inactive) | 93% (inactive) | 75% (inactive) | 79.5% (inactive) | 1.41% (inactive) | 78.1% | 79.5% | -6.53% (inactive) | -2.3% (inactive)
13 | O=c1c2c(-c3ccccc3)csc2nc2n1CCC2 | 81% | 99% (inactive) | 81% (inactive) | 77.2% (inactive) | 79.4% (inactive) | -4.97% (inactive) | 84.4% | 79.4% | 2.84% (inactive) | 29.2% (inactive)
14 | CCc1nn2c(N3CCOCC3)cc(C)nc2c1-c1ccc(F)cc1 | 92% | 84% (inactive) | 92% (inactive) | 86.2% (inactive) | 93.4% (inactive) | 31.5% (inactive) | 62% | 93.4% | -6.16% (inactive) | 1.75% (inactive)
15 | O=C(CCn1c(=O)sc2ccccc21)NC1=NCCS1 | 84% | 96% (inactive) | 84% (inactive) | 94.6% (inactive) | 91.6% (inactive) | 4.68% (inactive) | 86.9% | 91.6% | -1.87% (inactive) | -6.72% (inactive)
16 | CCOc1ccc(NC(=O)CN2CCN(CC(=O)Nc3ccc(F)c(F)c3)CC2)cc1 | 95% | 102% (inactive) | 95% (inactive) | 89.3% (inactive) | 79.8% (inactive) | 22.7% (inactive) | 57.1% | 79.8% | -3.6% (inactive) | 4.92% (inactive)
17 | CCCCn1c(=O)[nH]c(=O)c2c1nc(-c1ccncc1)n2CCOC | 108% | 116% (inactive) | 108% (inactive) | 90.5% (inactive) | 94.2% (inactive) | 1.93% (inactive) | 92.2% | 94.2% | 1.43% (inactive) | -6.5% (inactive)
18 | CC(C(=O)NCCCN1CCOCC1)n1cccc1C(=O)c1ccccc1 (stereo not given) | 90% | 76.5% (inactive) | 90% (inactive) | 97.4% (inactive) | 95% (inactive) | 5.71% (inactive) | 89.3% | 95% | -2.37% (inactive) | 0% (inactive)
19 | O=C1C2CCCN2C(c2ccc(Cl)cc2)N1c1nccs1 (stereo not given) | 99% | 77% (inactive) | 99% (inactive) | 86.5% (inactive) | 97.4% (inactive) | 7.26% (inactive) | 90.2% | 97.4% | -2.24% (inactive) | -1.94% (inactive)
20 | CCN1CCN(C(c2ccc(F)cc2)c2nnnn2Cc2cccs2)CC1 (stereo not given) | 83% | 105% (inactive) | 83% (inactive) | 89.4% (inactive) | 94.9% (inactive) | 8.46% (inactive) | 86.4% | 94.9% | -1.15% (inactive) | -0.17% (inactive)
21 | Fc1ccc(Cn2nnc(-c3ccc(CN4CCOCC4)cc3)n2)cc1 | 88% | 122% (inactive) | 88% (inactive) | 108% (inactive) | 103% (inactive) | 6.81% (inactive) | 96.3% | 103% | 84.7% (active) | 43% (active)
22 | COc1cccc(N2CCN(Cc3nc(N)nc(Nc4ccccc4OC)n3)CC2)c1 | 124% | 92% (inactive) | 124% (inactive) | 107% (inactive) | 77.4% (inactive) | -7.01% (inactive) | 84.4% | 77.4% | -3.95% (inactive) | 1.13% (inactive)
23 | CC1(C)CC(=O)c2cc(OCC(=O)NCCCN3CCN(c4ccccc4F)CC3)ccc2O1 | 81% | 85.5% (inactive) | 81% (inactive) | 59.3% (inactive) | 80% (inactive) | -5.98% (inactive) | 86% | 80% | -4.61% (inactive) | -3.45% (inactive)
24 | c1ccc(Nc2ccccc2Nc2ccccn2)nc1 | 138% | 108% (inactive) | 138% (inactive) | 95.8% (inactive) | 91.7% (inactive) | -7.51% (inactive) | 99.2% | 91.7% | -3.33% (inactive) | 5.08% (inactive)
25 | C/C(N)=C(\C#N)C(=O)NCCc1ccccn1 | 81% | 102% (inactive) | 81% (inactive) | 108% (inactive) | 114% (inactive) | 7.44% (inactive) | 107% | 114% | -1.45% (inactive) | 1.48% (inactive)
26 | O=C(Nc1ccccc1C(=O)N1CCN(c2ccccc2)CC1)c1ccco1 | 96% | 101% (inactive) | 96% (inactive) | 95.6% (inactive) | 100% (inactive) | 5.93% (inactive) | 94.2% | 100% | -2.53% (inactive) | 4.43% (inactive)
27 | COc1ccc(C2CC(c3ccccc3)Nc3nc(NC(=O)c4cccs4)nn32)cc1 (stereo not given) | 81.5% | 94.5% (inactive) | 81.5% (inactive) | 83.3% (inactive) | 88.3% (inactive) | 4.87% (inactive) | 83.4% | 88.3% | -1.69% (inactive) | -5.08% (inactive)
28 | CCCN(S(=O)(=O)c1ccc(OCC)cc1)S(=O)(=O)c1cccs1 | 89% | 100% (inactive) | 89% (inactive) | 88.1% (inactive) | 89.8% (inactive) | 5.81% (inactive) | 84% | 89.8% | 0.8% (inactive) | -10.8% (inactive)
